This is an account of results in ChEMBL document CHEMBL1152218, “New acridone-4-carboxylic acid derivatives as potential inhibitors of hepatitis C virus infection” (Bioorg Med Chem, 2008).

The subject of one series is Escherichia phage T7. Briefly: Inhibition of T7 RNA polymerase activity assessed as blockade of DNA transcription. In short, it runs like this: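 In vitro transcription with T7 RNA polymerase, using 0.5 µg EcoRI-cut pTZ19R carrying a 341 bp insert as template. The reaction contained 2 mM of each NTP, 1 U/µl RNase inhibitor and 12 U enzyme in 40 mM Tris-HCl pH 7.9, 6 mM MgCl2, 2 mM spermidine, 10 mM NaCl and 10 mM DTT. Incubation was 1 h at 37 °C. Products were run on 1.2% agarose with EtBr, and IC99 was obtained by band densitometry.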

Series [1] is described as follows: Cytotoxicity against human HuH7 cells by XTT assay. In kind it is cell-based, Huh-7. In short, it runs like this:
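Huh-7 cells carrying the HCV replicon were grown with serial dilutions (1 to 200 µM) for 3 days at 37 °C. XTT-PMS staining followed for 3–4 h at 37 °C. Absorbance was read at 450 nm against a 690 nm reference, with cell-free blank wells subtracted. Growth is expressed as percent of 1–2% DMSO controls, and CC50 is the concentration giving 50% growth inhibition.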
A general note: Tetrazolium dyes change colour on reduction, which living cells bring about.

The nature of series [2]: Inhibition of HCV NS3 helicase activity by fluorimetric assay. Further details: species or system Hepacivirus hominis. In short, it runs like this:
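Direct fluorometric assay of NS3 helicase unwinding, run at 37 °C. IC50 is the inhibitor concentration that reduces helicase activity by 50%.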

Series [3] in a line: Selectivity index, ratio of CC50 for human HuH7 cells to IC50 for HCV subtype 1a. In kind it is functional, Huh-7. In short, it runs like this: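 The ratio CC50/EC50 comes from the XTT cytotoxicity assay and the luciferase replicon assay, both run in replicon-bearing Huh-7 cells.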
The subject of a further series is Hepatitis C virus. Briefly: Antiviral activity against HCV subtype 1a in Huh7 cells assessed as reduction of viral RNA replication. The series is classed as functional, organism-based, Hepacivirus hominis. The following applies: Huh-7. In short, it runs like this: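 Subgenomic HCV replicon (luciferase) in Huh-7 cells; compounds at 1 to 200 µM, with at least three experiments and three replicates per concentration. Luminescence is expressed as percent of control wells containing 1–2% DMSO. EC50 is the concentration that reduces luminescence by 50%.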

Series [4] in a line: Binding affinity to dsRNA assessed as inhibition of ethidium bromide RNA intercalation at 20 uM by RNA migration retardation assay.
Series [5] deals with Hepacivirus hominis. Briefly: Inhibition of HCV NS3 helicase activity in presence of increasing concentration of double stranded DNA substrate at 10 uM. In short, it runs like this: (§1)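 Fluorometric NS3 helicase assay at 37 °C. Inhibitor was held at a constant concentration while the dsDNA substrate concentration was increased. Activity is expressed as percent of the same reaction with DMSO in place of inhibitor.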

Series [6] relates to Nucleic Acid. Briefly: Binding affinity to HCV con1 dsDNA assessed as inhibition of ethidium bromide DNA intercalation by DNA migration retardation assay. In kind it is nucleic-acid assay. Conditions: Hepacivirus hominis.
The subject of series [7] is Hepacivirus hominis. Briefly: Inhibition of HCV NS3 helicase activity in presence of increasing concentration of double stranded DNA substrate at 33 uM. In outline:
as §1

Series [8] relates to Hepacivirus hominis. The experiment in a line: Inhibition of HCV NS3 helicase activity in presence of increasing ATP concentration. In outline: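 Fluorometric NS3 helicase assay, run at 37 °C, with IC50 determined at each of three ATP concentrations. Activity is expressed as percent of the same reaction with DMSO in place of inhibitor.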
Series [9] has as its system Hepacivirus hominis. The experiment in a line: Inhibition of HCV NS3 helicase activity in presence of increasing concentration of double stranded DNA substrate at 5 uM. In outline: as §1
For series [10], the system named is Nucleic Acid. Briefly: Binding affinity to HCV con1 dsDNA assessed as inhibition of ethidium bromide DNA intercalation at 500 uM by DNA migration retardation assay. The series is classed as nucleic-acid assay. The following applies: Hepacivirus hominis.
A short description of series [11]: Binding affinity to dsRNA assessed as inhibition of ethidium bromide RNA intercalation by RNA migration retardation assay.

The structures appear in SMILES notation. Calls of active or inactive are those of the source. No cut-off for these calls is given here. A value given as a limit tells only on which side of the number the result lay.

What is called IC99 is the point of the concentration-response curve where the effect stands at 99%. The term CC50 denotes the concentration at which the toxic effect on the cells reaches its halfway point. The low end stands for harm at low concentration, the high end for better tolerance by the cells. The term IC50 denotes the concentration needed to halve the response being measured. Read a low IC50 as inhibition by little substance. As a reminder, the EC50 is the midpoint of the concentration-response curve.

For `Cc1ccccc1NC(=O)c1cccc2c(=O)c3ccccc3[nH]c12`, in the series on Escherichia phage T7, the concentration for an effect of 99% (IC99) is 80 µM. The compound also showed a CC50 in [1] of 99.3 µM. Also, the half-inhibitory concentration (IC50) in series [2] was more than 100 µM. The “Ratio CC50/EC50” value in series [3] is listed as 5.2. Besides, in the series on Hepatitis C virus, the concentration for a half-maximal effect (EC50) worked out at 19 µM.
As for `[N-]=[N+]=N[C@]1(CO)O[C@@H](n2ccc(N)nc2=O)[C@H](O)[C@@H]1O` [4'-AZIDOCYTIDINE], in the series on Hepatitis C virus, the EC50 was determined as 1.4 µM.
In the case of `O=C(c1cccc2c(=O)c3ccccc3[nH]c12)N1CCCCC1`, the IC99 in the series on Escherichia phage T7 is more than 100 µM. The IC50 in series [2] is more than 100 µM.
For the compound `O=C(Nc1ccncc1)c1cccc2c(=O)c3ccccc3[nH]c12`, the concentration for an effect of 99% (IC99) in the series with Escherichia phage T7 was 20 µM. Besides, the outcome (in series [4]; with Nucleic Acid [6]) was Active. This compound registered a half-maximal cytotoxic concentration (CC50) in series [1] of 175 µM. For the same compound, half-maximal inhibition in [2] (IC50) was put at 8.9 µM. Further, the “Ratio CC50/EC50” value in series [3] amounted to 19.4. The result in the series with Hepacivirus hominis [5] was inactive. Besides, the EC50 in the series on Hepatitis C virus came out at 9 µM.
Turning to `CN(C)CCNC(=O)c1cccc2c(=O)c3ccccc3[nH]c12`, the IC99 in the series with Escherichia phage T7 came out at 80 µM. This compound also showed a concentration for half-maximal inhibition (IC50) in series [2] of more than 100 µM.
Take `Cc1cccnc1NC(=O)c1cccc2c(=O)c3ccccc3[nH]c12`: in the series on Escherichia phage T7, the IC99 was found to be 80 µM. The result (in [4]; in the series with Nucleic Acid [6]) was Active. It took 39.2 µM to reach half-maximal cytotoxicity in series [1] (CC50). In the series with Hepacivirus hominis [7], the result was inactive. Further, in series [2], the IC50 came out at 20.2 µM. Further, the “Ratio CC50/EC50” value in series [3] came out at 3.5. Also, in the series with Hepatitis C virus, the concentration giving a half-maximal response (EC50) is 11.1 µM.
`O=C(Nc1ccccc1)c1cccc2c(=O)c3ccccc3[nH]c12`: the IC99 in the series on Escherichia phage T7 was determined as 40 µM. The compound also had a CC50 in series [1] of 90.9 µM. This compound showed an IC50 in series [2] of more than 100 µM. The “Ratio CC50/EC50” value in series [3] was 7.1. Moreover, the concentration giving a half-maximal response (EC50) in the series with Hepatitis C virus was 12.9 µM.
Turning to `Cc1ccnc(NC(=O)c2cccc3c(=O)c4ccccc4[nH]c23)c1`, the outcome in the series with Hepacivirus hominis [8] and with Hepacivirus hominis [9] was inactive. Further, in the series on Escherichia phage T7, the 99% effect concentration (IC99) came to 40 µM. This compound had a 50% cytotoxic concentration (CC50) in series [1] of 7 µM. The IC50 in series [2] was found to be 6.2 µM. In addition, the “Ratio CC50/EC50” value in series [3] is 1.1. Also, the EC50 in the series with Hepatitis C virus is 6.5 µM.
Regarding `O=C(NCc1ccccn1)c1cccc2c(=O)c3ccccc3[nH]c12`, the IC99 in the series on Escherichia phage T7 was more than 100 µM. The outcome in series [4] was inactive. This compound registered a CC50 in [1] of 10.2 µM. This compound also registered a half-maximal inhibitory concentration (IC50) in [2] of more than 100 µM. The “Ratio CC50/EC50” value in [3] was found to be 2.4. The half-maximal effective concentration (EC50) with Hepatitis C virus stood at 4.3 µM.
Consider `O=C(Nc1ccccn1)c1cccc2c(=O)c3ccccc3[nH]c12`, for which the 99% effect concentration (IC99) in the series with Escherichia phage T7 was 40 µM. In addition, the result (in [4]; in the series with Nucleic Acid [6]) was Active. This compound also yielded a half-maximal cytotoxic concentration (CC50) in series [1] of 412 µM. For the same compound, in [2], it took 3.8 µM to reach half-maximal inhibition (IC50). Also, the “Ratio CC50/EC50” value in series [3] is reported as 40.5. For the same compound, the EC50 in the series on Hepatitis C virus was 10.2 µM. Moreover, the result in the series with Hepacivirus hominis [9] was inactive.
Consider `O=C(c1cccc2c(=O)c3ccccc3[nH]c12)N1CCOCC1`, for which the IC99 in the series on Escherichia phage T7 was more than 100 µM. In series [2], this compound came in with a concentration for half-maximal inhibition (IC50) of more than 100 µM.
Regarding `Cc1ccc(NC(=O)c2cccc3c(=O)c4ccccc4[nH]c23)cc1`, the result (in the series with Nucleic Acid [10]; in [4]; in series [11]) was inactive. The 99% effect concentration (IC99) in the series on Escherichia phage T7 was 10 µM. This compound also had a 50% cytotoxic concentration (CC50) in series [1] of more than 100 µM. In series [2], this compound gave an IC50 of more than 100 µM. Besides, the EC50 in the series with Hepatitis C virus is more than 100 µM.
With `Cc1cccc(NC(=O)c2cccc3c(=O)c4ccccc4[nH]c23)c1`, the IC99 with Escherichia phage T7 was 40 µM. Further, the result in series [4] and in [11] was inactive. The compound also registered a CC50 in [1] of 5.5 µM. In [2], the half-inhibitory concentration (IC50) was more than 100 µM. Besides, the “Ratio CC50/EC50” value in series [3] came out at 1. Moreover, in the series with Hepatitis C virus, the EC50 is 5.6 µM.
For `O=C(NCCCN1CCOCC1)c1cccc2c(=O)c3ccccc3[nH]c12`, the concentration for an effect of 99% (IC99) with Escherichia phage T7 was more than 100 µM. Also, the IC50 in series [2] is more than 100 µM.
